What was measured:
Type in all cases: functional
Escherichia coli [1] = assay: Antibacterial activity against wild type Escherichia coli at 30 nmol after 16 to 20 hrs
Procedure, shortened: (§1)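 Agar overlay diffusion assay: soft Mueller–Hinton agar (0.75% agar) seeded with bacteria poured over Mueller–Hinton agar (1.5% agar). Once set, 5 µL drops of compound in milliQ water were applied (30 nmol per drop, or 1.2 nmol for the reference compound) and allowed to dry. Plates were incubated at 37 °C for 16–20 h. Inhibition zone area was read in mm², triplicate per compound–dose.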

Staphylococcus aureus = assay: Antibacterial activity against Staphylococcus aureus ATCC 25923 at 30 nmol after 16 to 20 hrs; procedure, shortened: as §1
Enterococcus faecalis = assay: Antibacterial activity against Enterococcus faecalis ATCC 29212 at 30 nmol after 16 to 20 hrs; procedure, shortened: as §1
Escherichia coli [2] = assay: Antibacterial activity against Escherichia coli delta ABN mutant lacking peptidase A, B, N at 30 nmol after 16 to 20 hrs
Procedure, shortened: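 Agar diffusion test. A soft Mueller–Hinton agar lawn (0.75% agar) seeded with bacteria was poured over Mueller–Hinton agar (1.5% agar). Once the agar set, 5 µL drops of compound in milliQ water (30 nmol per drop) were applied and left to dry. Plates were incubated at 37 °C for 16–20 h. Inhibition zone area was recorded in mm² as mean ± SD of triplicates.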

Structure (SMILES)	inhibition zone (IZ) (Escherichia coli [1]) [mm2]	inhibition zone (IZ) (Staphylococcus aureus) [mm2]	inhibition zone (IZ) (Enterococcus faecalis) [mm2]	inhibition zone (IZ) (Escherichia coli [2]) [mm2]
CSCC[C@H](N)C(=O)N[C@@H](Cc1c[nH]c2ccccc12)C(=O)NS(=O)(=O)OC[C@H]1O[C@@H](n2cnc3c(N)ncnc32)[C@H](O)[C@@H]1O	0	0	0	
C[C@H](N)C(=O)N[C@@H](Cc1c[nH]c2ccccc12)C(=O)NS(=O)(=O)OC[C@H]1O[C@@H](n2cnc3c(N)ncnc32)[C@H](O)[C@@H]1O	0	0	0	
Nc1ncnc2c1ncn2[C@@H]1O[C@H](COS(=O)(=O)NC(=O)[C@H](Cc2c[nH]c3ccccc23)NC(=O)[C@@H]2CCCN2)[C@@H](O)[C@H]1O	0	0	0	
CC(C)C[C@H](NC(=O)[C@H](C)N)C(=O)NS(=O)(=O)OC[C@H]1O[C@@H](n2cnc3c(N)ncnc32)[C@H](O)[C@@H]1O	0	0	24.2	
Nc1ncnc2c1ncn2[C@@H]1O[C@H](COS(=O)(=O)NC(=O)[C@@H](N)CC(=O)O)[C@@H](O)[C@H]1O	26.8	0	21.3	28.3
CSCC[C@H](NC(=O)[C@H](C)N)C(=O)NS(=O)(=O)OC[C@H]1O[C@@H](n2cnc3c(N)ncnc32)[C@H](O)[C@@H]1O	0	0	0	
CSCC[C@H](N)C(=O)NS(=O)(=O)OC[C@H]1O[C@@H](n2cnc3c(N)ncnc32)[C@H](O)[C@@H]1O	26.8	18.7	0	40.4
Nc1ncnc2c1ncn2[C@@H]1O[C@H](COS(=O)(=O)NC(=O)[C@@H](N)Cc2c[nH]c3ccccc23)[C@@H](O)[C@H]1O	0	0	0	
CSCC[C@H](N)C(=O)N[C@@H](C)C(=O)NS(=O)(=O)OC[C@H]1O[C@@H](n2cnc3c(N)ncnc32)[C@H](O)[C@@H]1O	26.8	59	76.1	0
CSCC[C@H](N)C(=O)N[C@@H](CC(C)C)C(=O)NS(=O)(=O)OC[C@H]1O[C@@H](n2cnc3c(N)ncnc32)[C@H](O)[C@@H]1O	0	0	33.3	
CC(C)C[C@H](NC(=O)[C@@H](N)CCCCN)C(=O)NS(=O)(=O)OC[C@H]1O[C@@H](n2cnc3c(N)ncnc32)[C@H](O)[C@@H]1O	0	0	0	
CSCC[C@H](NC(=O)[C@@H]1CCCN1)C(=O)NS(=O)(=O)OC[C@H]1O[C@@H](n2cnc3c(N)ncnc32)[C@H](O)[C@@H]1O	0	0	0	

Source: ChEMBL document CHEMBL1139342, “Antibacterial 5'-O-(N-dipeptidyl)-sulfamoyladenosines” (2009)
